Laboratory results published in ChEMBL document CHEMBL1154127, “Oxidative burst inhibitory and cytotoxic indoloquinazoline and furoquinoline alkaloids from Oricia suaveolens” (J Nat Prod, 2008).
Active and inactive are the calls of the source. The calls are words filed in the database; no cut-off is given here.

Experiments:
[1] = Immunomodulatory activity in whole blood assessed as inhibition of luminol-induced oxidative burst by chemiluminescence assay; format: functional, tissue-based
Method in brief: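 Whole blood diluted 1:200 in HBSS with Ca2+ and Mg2+, preincubated 30 min with compounds at 3.1-50 µg/mL. Then serum-opsonized zymosan (20 mg/mL as added) and luminol ([…] as added) were added, and the final volume brought to 0.2 mL with HBSS++. HBSS++ alone served as control. Luminol-enhanced chemiluminescence measured, giving IC50.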

Neutrophil [2] = experiment: Immunomodulatory activity in polymorphoneutrophils assessed as inhibition of luminol-induced oxidative burst by chemiluminescence assay; format: functional, cell-based
Method in brief: (§1)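 Luminol-enhanced chemiluminescence on isolated neutrophils (1 × 10^7) in HBSS with Ca2+ and Mg2+. Cells preincubated 30 min with compounds at 3.1-50 µg/mL. Burst triggered with serum-opsonized zymosan (20 mg/mL as added), followed by luminol ([…] as added). Final volume adjusted to 0.2 mL with HBSS++, which also served as control. Read-out is IC50.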

Neutrophil [3] = experiment: Immunomodulatory activity in polymorphoneutrophils assessed as inhibition of zymosan-activated oxidative burst by chemiluminescence assay; format: functional, cell-based; method in brief: as §1
Neutrophil [4] = experiment: Immunomodulatory activity in polymorphoneutrophils assessed as inhibition of PMA-activated oxidative burst by chemiluminescence assay; format: functional, cell-based
A549 = experiment: Cytotoxicity against human A549 cells by SRB assay; format: functional, cell-based
Method in brief: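 A549 lung adenocarcinoma cells, freshly trypsinized, seeded at 1 × 10^4 cells per well. Compounds added from a DMSO-diluted stock. Cultured 3 days, then attached cells stained with sulforhodamine B and dye solubilized in DMSO. Absorbance read at 550 nm. IC50 is the concentration reducing cell growth by 50%. Cisplatin served as positive control.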

Row | Compound | IC50 [1] | IC50 (Neutrophil [2]) | Activity (Neutrophil [3]) | Activity (Neutrophil [4]) | IC50 (A549)
1 | COc1c2c(cc3nc4occc4c(OC)c13)OCO2 | – | – | – | – | 7.9 µM
2 | COc1c2ccoc2nc2c(OC)c3c(cc12)OCO3 [FLINDERSIAMINE] | – | – | – | – | 8.9 µM
3 | CC(C)Cc1ccc(C(C)C(=O)O)cc1 (stereo unspecified) [IBUPROFEN] | 54.3 µM | 12.1 µM | – | – | –
4 | CC1(C)O[C@H]2CC(=O)OC[C@]23[C@H]2CC[C@@]4(C)[C@H](c5ccoc5)OC(=O)[C@H]5O[C@]54[C@]2(C)C(=O)C[C@@H]13 [LIMONIN] | 26.1 µM | 38.2 µM | Dose-dependent effect | inactive | –
5 | COc1c2cc3c(cc2nc2occc12)OCO3 [MACULINE] | – | – | – | – | 9.5 µM
6 | O=c1c2ccc(O)cc2nc2n1CCc1c-2[nH]c2ccccc12 [ORISUAVEOLINE A] | – | – | – | – | > 10 µM

More lines, main results first:

Row | IC50 [1] | IC50 (Neutrophil [2]) | Compound | Activity (Neutrophil [3]) | Activity (Neutrophil [4]) | IC50 (A549)
7 | 48.8 µM | 27.4 µM | COc1ccc2c(=O)n3c(nc2c1)-c1[nH]c2ccccc2c1CC3 | Dose-dependent effect | inactive | > 10 µM
8 | 74.9 µM | 61.8 µM | COc1cc2nc3occc3c(OC)c2cc1OC [KOKUSAGININE] | Dose-dependent effect | inactive | –
9 | 31.8 µM | 22.4 µM | COc1ccc2c(=O)n3c(nc2c1)-c1[nH]c2cc4c(cc2c1CC3)OCO4 [ORISUAVEOLINE B] | Dose-dependent effect | inactive | –
10 | 56.8 µM | 14.5 µM | COc1c2cc3c(cc2nc2occc12)O[C@@H](C(C)(C)O)CO3 [QUINOSUAVEOLINE B] | Dose-dependent effect | inactive | –
11 | 51.3 µM | 35.5 µM | COc1ccc2c(OC)c3ccoc3nc2c1OC [SKIMMIANINE] | Dose-dependent effect | inactive | > 10 µM
12 | 54.4 µM | 21.2 µM | COc1c2ccoc2nc2c(O)c3c(c(CC=C(C)C)c12)OCO3 [TECLEAVERDOORNINE] | Dose-dependent effect | inactive | –
